One data set has as its target T1, Hexokinase-4 (Homo sapiens, UniProt P35557).
T1 sequence (P35557 whole entry): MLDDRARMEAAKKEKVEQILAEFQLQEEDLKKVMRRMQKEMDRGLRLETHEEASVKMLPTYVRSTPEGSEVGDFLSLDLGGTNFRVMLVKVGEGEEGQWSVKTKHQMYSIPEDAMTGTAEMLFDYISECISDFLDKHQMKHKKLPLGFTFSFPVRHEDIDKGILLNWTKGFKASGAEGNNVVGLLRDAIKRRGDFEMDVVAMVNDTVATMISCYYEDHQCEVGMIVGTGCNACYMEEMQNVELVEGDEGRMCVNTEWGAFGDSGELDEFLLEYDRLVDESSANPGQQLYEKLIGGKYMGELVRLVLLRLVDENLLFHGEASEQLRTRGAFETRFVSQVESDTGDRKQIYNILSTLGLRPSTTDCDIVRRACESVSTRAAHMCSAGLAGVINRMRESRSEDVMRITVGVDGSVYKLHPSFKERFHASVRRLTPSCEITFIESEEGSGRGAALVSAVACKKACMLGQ
The data set can be described thus: Activation of human recombinant glucokinase expressed in Escherichia coli BL21(DE3) coexpressing G6PDH assessed as glucose 6-phosphate formation by spectrometric analysis.

Data set [1] deals with T2, Hexokinase-4 (Homo sapiens) (UniProt P35557).
T2 sequence (whole entry): T1 sequence (P35557 whole entry)
The data set can be described thus: Activation of human recombinant glucokinase expressed in Escherichia coli BL21(DE3) coexpressing G6PDH assessed as glucose 6-phosphate formation by spectrometric analysis relative to control. A digest of the protocol: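 N-terminal His6-tagged human GK, expressed in E. coli BL21(DE3), purified on Ni-NTA. NADPH formation followed as rate of A340. Fold activation taken against DMSO control (100%), and maximum fold reported.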

Data set [2] is described as follows: Half life in ICR mouse at 10 mg/kg, iv. Set-up: dose 10 mg/kg, route intravenous. The format is ADME, organism-based. To be noted: in vivo. A digest of the protocol:
(§1)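 Mice received a single iv dose of 10 mg/kg or a single po dose of 20 mg/kg. Vehicle was DMSO, tween-80 and normal saline. Plasma concentration–time data gave CL, Vss and t1/2 from the iv arm, and Cmax, Tmax, AUC0-∞ and F from the po arm. Values are the average of three runs.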

The nature of data set [3]: Volume of distribution at steady state in ICR mouse at 10 mg/kg, iv. It is filed as ADME, organism-based. Further details: dose 10 mg/kg, route intravenous. The conditions noted are these: in vivo, read-out: Vdss. A digest of the protocol: as §1
Data set [4] concerns the target T2, Hexokinase-4 (Homo sapiens). Description: Ratio of EC50 for GK50 to compound for activation of human recombinant glucokinase expressed in Escherichia coli BL21(DE3) coexpressing G6PDH assessed as glucose 6-phosphate formation by spectrometric analysis. A digest of the protocol:
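EC50 obtained in the same G6PDH-coupled A340 assay of His6-tagged human GK, with GK50 run in parallel. Six compound concentrations per curve, and fold activity over DMSO control fitted to a four-parameter logistic sigmoid. Values are means of three independent experiments.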

Data set [5] can be described thus: Clearance in ICR mouse at 10 mg/kg, iv. The format is ADME, organism-based. Set-up: dose 10 mg/kg, route intravenous. To be noted: in vivo. A digest of the protocol:
as §1

The nature of data set [6]: Oral bioavailability in ICR mouse at 20 mg/kg. The format is ADME, organism-based. To be noted: in vivo. A digest of the protocol: as §1
The nature of data set [7]: AUC (0 to infinity) in ICR mouse at 20 mg/kg, po. It is filed as ADME, organism-based. Set-up: time infinity, dose 20 mg/kg, route oral. The conditions noted are these: plasma. A digest of the protocol:
as §1

The nature of data set [8]: Tmax in ICR mouse at 20 mg/kg, po. It is filed as ADME, organism-based. Set-up: dose 20 mg/kg, route oral. The conditions noted are these: in vivo. A digest of the protocol:
as §1

The subject of another data set is Mus musculus. The data set can be described thus: Hypoglycemic activity in ICR mouse assessed as reduction in blood glucose level at 10 mg/kg, po measured within 1 hr relative to control. The format is functional. Set-up: scale not given: the % may be the effect or the level left. A digest of the protocol:
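Male ICR mice, 8 weeks old, on a reversed light cycle, were fasted 2 h with water allowed and grouped by body weight. They were dosed orally with 10 mg/kg or with vehicle (0.5% carboxymethylcellulose). Blood glucose was tracked, with ΔBG taken from 0 min, and reduction expressed against vehicle within 1 h. Mean ± SEM, n = 6.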

Data set [9] can be described thus: Cmax in ICR mouse at 20 mg/kg, po. The format is ADME, organism-based. Further details: dose 20 mg/kg, route oral. To be noted: in vivo. A digest of the protocol: as §1

For orientation: EC50 means the concentration giving half of the maximal effect. In general, half-life refers to the time needed for the level to fall by half in the phase considered. The clearance is a measure of how efficiently the substance is removed, as volume per time. In general, bioavailability refers to dose-corrected exposure relative to a reference, in per cent. As usually defined, the AUC(0-inf) is the area under the concentration-time curve extrapolated to infinity. A word on the Tmax: it is the time at which the peak concentration occurs. In general, Cmax refers to the maximum level reached in the sampled fluid or tissue.

With `CC(C)=CCOc1cc(Oc2ccc(S(=O)(=O)N3CCOCC3)cc2)cc(C(=O)Nc2ccn(C)n2)c1`, the half-maximal effective concentration (EC50) at Hexokinase-4 worked out at 297 nM. For the same compound, in data set [1], the fold change (FC) came to 3.

`CC(C)=CCOc1cc(Oc2ccc(S(=O)(=O)C3CC3)cc2)cc(C(=O)Nc2cc(C)n(C)n2)c1`: the EC50 at Hexokinase-4 worked out at 90.1 nM. The fold change (FC) in data set [1] turned out to be 1.5.

With `CC(C)=CCOc1cc(Oc2ccc(S(=O)(=O)C3CC3)cc2)cc(C(=O)Nc2nc(-c3ccc(F)cc3)cs2)c1`, at Hexokinase-4, the EC50 stood at 250 nM. For the same compound, in data set [1], the fold change (FC) came to 0.9.

`CC(C)=CCOc1cc(Oc2ccc(S(=O)(=O)N3CCOCC3)cc2)cc(C(=O)Nc2ncc(F)s2)c1`: the EC50 on Hexokinase-4 was 52 nM. Moreover, the fold change (FC) in [1] is 1.8.

Regarding `CC(C)=CCOc1cc(Oc2ccc(S(=O)(=O)N3C[C@@H](C)O[C@@H](C)C3)cc2)cc(C(=O)Nc2cc(C)n(C)n2)c1`, the EC50 at Hexokinase-4 turned out to be 44.8 nM. Moreover, in data set [1], the fold change (FC) stood at 1.6.

Consider `CC(C)=CCOc1cc(Oc2ccc(S(=O)(=O)N3C[C@@H](C)O[C@@H](C)C3)cc2)cc(C(=O)Nc2ncc(F)s2)c1`, for which the EC50 on Hexokinase-4 stood at 65.4 nM. In [1], the fold change (FC) worked out at 1.7.

`CC(C)=CCOc1cc(Oc2ccc(S(=O)(=O)C3CC3)cc2)cc(C(=O)Nc2nccs2)c1`: in data set [2], the half-life was 2.3 h. For the same compound, in data set [3], the Vd worked out at 0.28 L/kg. For the same compound, the Ratio EC50 in data set [4] stood at 8. In [5], this compound gave a clearance of 3.33 mL/min/kg. Besides, at Hexokinase-4, the EC50 is 28.3 nM. In addition, in [1], the fold change (FC) is 2.4. Besides, the bioavailability in data set [6] came to 38.6%. In data set [7], this compound registered an AUC(0-inf) of 39800 ng·h/mL. In data set [8], the time of peak concentration (Tmax) came out at 1 h. For the same compound, in the data set with Mus musculus, the Activity is reported as 5.5%. The compound also gave a Cmax in [9] of 15800 ng/mL.

Regarding `CC(C)=CCOc1cc(Oc2ccc(S(=O)(=O)N3CC[C@H](F)C3)cc2)cc(C(=O)Nc2ccn(C)n2)c1`, the EC50 at Hexokinase-4 is 83.5 nM. Further, the fold change (FC) in data set [1] was 2.1.

With `CC(C)=CCOc1cc(Oc2ccc(S(=O)(=O)N3CC4CCC(C3)O4)cc2)cc(C(=O)Nc2ccn(C)n2)c1`, the EC50 at Hexokinase-4 is 242 nM. In addition, the fold change (FC) in data set [1] was 1.7.

The compound `CC(C)=CCOc1cc(Oc2ccc(S(=O)(=O)N3CC[C@H](F)C3)cc2)cc(C(=O)Nc2ncc(F)s2)c1` had a half-life in [2] of 5.9 h. Also, in data set [3], the Vd worked out at 1.2 L/kg. The compound also had a clearance in data set [5] of 17.8 mL/min/kg. Besides, at Hexokinase-4, the EC50 amounted to 44.8 nM. Moreover, the fold change (FC) in data set [1] stood at 2.2. The same compound yielded a bioavailability in [6] of 9.5%. In data set [7], this compound gave an AUC(0-inf) of 1790 ng·h/mL. Moreover, the time to peak (Tmax) in data set [8] was found to be 1 h. Moreover, in the data set on Mus musculus, the Activity was found to be 8.1%. Besides, the peak level in data set [9] (Cmax) was 1090 ng/mL.

Turning to `CC(C)=CCOc1cc(Oc2ccc(S(=O)(=O)N3C[C@@H](C)O[C@@H](C)C3)cc2)cc(C(=O)Nc2ccn(C)n2)c1`, the EC50 on Hexokinase-4 was 265 nM. Besides, the fold change (FC) in data set [1] was determined as 1.8.

Consider `COC1CCN(S(=O)(=O)c2ccc(Oc3cc(OCC=C(C)C)cc(C(=O)Nc4ccn(C)n4)c3)cc2)CC1`, for which, at Hexokinase-4, the EC50 was 491 nM. Also, the fold change (FC) in data set [1] is 1.7.

With `COC1CCN(S(=O)(=O)c2ccc(Oc3cc(OCC=C(C)C)cc(C(=O)Nc4nccs4)c3)cc2)CC1`, the EC50 on Hexokinase-4 is 90.4 nM. Besides, the fold change (FC) in data set [1] came out at 1.7.

`CC(C)=CCOc1cc(Oc2ccc(S(=O)(=O)N3CCOCC3)cc2)cc(C(=O)Nc2nccs2)c1`: the EC50 at Hexokinase-4 came to 48 nM. Further, in [1], the fold change (FC) was determined as 2.1.

For `CC(C)=CCOc1cc(Oc2ccc(S(=O)(=O)N3CC[C@H](F)C3)cc2)cc(C(=O)Nc2nccs2)c1`, at Hexokinase-4, the EC50 is 52.3 nM. Further, the fold change (FC) in data set [1] worked out at 1.9.

As to `CC(C)=CCOc1cc(Oc2ccc(S(=O)(=O)C3CC3)cc2)cc(C(=O)Nc2ncc(F)s2)c1`, the EC50 at Hexokinase-4 is 47.7 nM. In data set [1], the fold change (FC) was found to be 1.8.

Regarding `CC(C)=CCOc1cc(Oc2ccc(S(=O)(=O)N3CC4CCC(C3)O4)cc2)cc(C(=O)Nc2nccs2)c1`, the EC50 on Hexokinase-4 was 101 nM. In addition, the fold change (FC) in data set [1] worked out at 1.7.

For `CC(C)=CCOc1cc(Oc2ccc(S(=O)(=O)C3CC3)cc2)cc(C(=O)Nc2cnc(C)cn2)c1`, the EC50 on Hexokinase-4 turned out to be 165 nM. Besides, in [1], the fold change (FC) stood at 1.6.

On to `CC(C)=CCOc1cc(Oc2ccc(S(=O)(=O)N3CCOCC3)cc2)cc(C(=O)Nc2cc(C)n(C)n2)c1`, for which, on Hexokinase-4, the EC50 amounted to 95.1 nM. Moreover, the fold change (FC) in data set [1] was determined as 1.5.

For `CC(C)=CCOc1cc(Oc2ccc(S(=O)(=O)N3CC[C@H](F)C3)cc2)cc(C(=O)Nc2cc(C)n(C)n2)c1`, the EC50 on Hexokinase-4 was 63.1 nM. Further, in [1], the fold change (FC) was determined as 1.9.

Take `COC1CCN(S(=O)(=O)c2ccc(Oc3cc(OCC=C(C)C)cc(C(=O)Nc4cc(C)n(C)n4)c3)cc2)CC1`: at Hexokinase-4, the EC50 was 460 nM. The fold change (FC) in data set [1] is 1.8.

With `COC1CCN(S(=O)(=O)c2ccc(Oc3cc(OCC=C(C)C)cc(C(=O)Nc4ncc(F)s4)c3)cc2)CC1`, the EC50 on Hexokinase-4 turned out to be 64.6 nM. The fold change (FC) in data set [1] amounted to 1.7.

For the compound `CC(C)=CCOc1cc(Oc2ccc(S(=O)(=O)N3C[C@@H](C)O[C@@H](C)C3)cc2)cc(C(=O)Nc2nccs2)c1`, on Hexokinase-4, the EC50 turned out to be 62.6 nM. For the same compound, the fold change (FC) in [1] was 1.5.

On to `CC(C)=CCOc1cc(Oc2ccc(S(=O)(=O)C3CC3)cc2)cc(C(=O)Nc2nccn3ccnc23)c1`, for which the EC50 on Hexokinase-4 is above 1000 nM.

Regarding `CC(C)=CCOc1cc(Oc2ccc(S(=O)(=O)C3CC3)cc2)cc(C(=O)NC2=NC(=O)CS2)c1`, the EC50 at Hexokinase-4 amounted to 120 nM. Also, the fold change (FC) in data set [1] was found to be 1.5.

As for `CC(C)=CCOc1cc(Oc2ccc(S(=O)(=O)N3CC4CCC(C3)O4)cc2)cc(C(=O)Nc2ncc(F)s2)c1`, the EC50 at Hexokinase-4 amounted to 78 nM. Further, the fold change (FC) in data set [1] was found to be 1.9.

As to `CC(C)=CCOc1cc(Oc2ccc(S(=O)(=O)C3CC3)cc2)cc(C(=O)Nc2nc(C(C)(C)C)cs2)c1`, on Hexokinase-4, the EC50 turned out to be 890 nM. The fold change (FC) in [1] was found to be 0.7.

For the compound `CC(C)=CCOc1cc(Oc2ccc(S(=O)(=O)N3CC4CCC(C3)O4)cc2)cc(C(=O)Nc2cc(C)n(C)n2)c1`, the EC50 at Hexokinase-4 worked out at 144 nM. The fold change (FC) in data set [1] is 1.5.
